In series [1] the target is Sterol 14-alpha demethylase (Trypanosoma cruzi (strain CL Brener)) (UniProt Q7Z1V1). The series can be described thus: Inhibition of recombinant Trypanosoma cruzi Tulahuen CYP51 expressed in Escherichia coli JM109 cell membranes assessed as residual activity at 0.1 uM by fluorescence based analysis (reference value: 95%).
Series [2] shares this target. As to the kind of experiment: Potency index, ratio of fluconazole IC50 to compound IC50 for recombinant Trypanosoma cruzi Tulahuen CYP51.
Series [3] relates to Trypanosoma cruzi. The series can be described thus: Antitrypanosomal activity against Trypanosoma cruzi Tulahuen trypomastigote forms infected in mouse L929 cells assessed as reduction in parasite load after 96 hrs by beta-galactosidase reporter gene assay. Format: functional, organism-based. The settings on record: L929, 96 h. Summed up:
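L929 cells infected 2 h with tissue culture-derived Tulahuen β-galactosidase trypomastigotes (10:1 parasite/host cell), rinsed with saline, and left 48 h at 37℃. Increasing non-toxic concentrations applied for 96 h. Absorbance read at 570 nm, % growth inhibition versus untreated cells, EC50 derived; mean ± SD. DMSO not above 0.6 %.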
On the technique in general: Reporter assays use an easily measured gene product as a stand-in for the process of interest.

Series [4] concerns Trypanosoma cruzi. As to the kind of experiment: Antitrypanosomal activity against bloodstream trypomastigote stage of Trypanosoma cruzi Y infected in Swiss Webster mouse assessed as reduction in parasitemia at 10 mg/kg, ip administered daily on day 5 to 9 post infection relative to control. Format: functional. Also on record: scale not given: the % may be the effect or the level left. In a few lines:
(§1)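 Male Swiss Webster mice (18–20 g) infected i.p. with 10^4 Y strain bloodstream trypomastigotes. Treatment given days 5–9 post infection: test compound i.p. 5–20 mg/kg/day (0.1 mL, DMSO then 20% Trappsol) or Bz 100 mg/kg/day p.o. (3% Tween 80 in water). Controls infected, vehicle only. Parasitemia counted by Pizzi-Brener in 5 µL tail blood; mortality checked daily to 30 days post treatment.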

Series [5] addresses Sterol 14-alpha demethylase (Trypanosoma cruzi (strain CL Brener)) (UniProt Q7Z1V1). As to the kind of experiment: Inhibition of recombinant Trypanosoma cruzi Tulahuen CYP51 expressed in Escherichia coli JM109 cell membranes assessed as residual activity at 0.01 uM by fluorescence based analysis (reference value: 95%).
The target is the same in series [6]. As to the kind of experiment: Inhibition of recombinant Trypanosoma cruzi Tulahuen CYP51 expressed in Escherichia coli JM109 cell membranes assessed as residual activity at 0.33 uM by fluorescence based analysis (reference value: 95%).
Series [7] has as its system Trypanosoma cruzi. The series can be described thus: Trypanocidal activity against Trypanosoma cruzi Sylvio X10/7 intracellular amastigotes forms assessed as inhibition of maximum parasite growth measured every 24 hrs for 96 hrs by time-kill assay relative to control. It is filed as functional.
Series [8] addresses Sterol 14-alpha demethylase (Trypanosoma cruzi (strain CL Brener)) (UniProt Q7Z1V1). As to the kind of experiment: Inhibition of recombinant Trypanosoma cruzi Tulahuen CYP51 expressed in Escherichia coli JM109 cell membranes assessed as residual activity at 10 uM by fluorescence based analysis (reference value: 95%).
Series [9] has the same target. As to the kind of experiment: Inhibition of recombinant Trypanosoma cruzi Tulahuen CYP51 expressed in Escherichia coli JM109 cell membranes assessed as residual activity at 0.033 uM by fluorescence based analysis (reference value: 95%).
Series [10] concerns the target Sterol 14-alpha demethylase (Trypanosoma cruzi (strain CL Brener), UniProt Q7Z1V1). The series can be described thus: Inhibition of recombinant Trypanosoma cruzi Tulahuen CYP51 expressed in Escherichia coli JM109 cell membranes assessed as […] by fluorescence based analysis.
Series [11] deals with Trypanosoma cruzi. As to the kind of experiment: Trypanocidal activity against Trypanosoma cruzi Sylvio X10/7 intracellular amastigotes forms measured every 24 hrs for 96 hrs by time-kill assay. Format: functional.
Series [12] deals with Trypanosoma cruzi. The series can be described thus: Antitrypanosomal activity against bloodstream trypomastigote stage of Trypanosoma cruzi Y infected in Swiss Webster mouse assessed as increase in mouse survival at 5 to 20 mg/kg, ip administered daily on day 5 to 9 measured daily until 30 days post dose relative to control. Format: functional, organism-based. Summed up: as §1

Series [13] has as its system Trypanosoma cruzi. As to the kind of experiment: Antitrypanosomal activity against bloodstream trypomastigote stage of Trypanosoma cruzi Y infected in Swiss Webster mouse assessed as reduction in parasitemia at 20 mg/kg, ip administered daily on day 5 to 9 post infection relative to control. Also on record: scale not given: the % may be the effect or the level left. It is filed as functional. In a few lines: as §1

Series [14] can be described thus: Acute toxicity in ip dosed Swiss Webster mouse measured 48 hrs post dose. Format: organism-based. The settings on record: in vivo. Summed up: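 Female Swiss Webster mice (20 to 23 g) injected intraperitoneally with increasing doses up to 200 mg/kg, n = 2 mice per assay, two assays. Animals inspected for toxic and subtoxic signs under OECD guidelines; NOAEL determined 48 h after injection. Vehicle: DMSO then Trappsol, in vivo vehicle not above 20 %.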

The target of series [15] is Sterol 14-alpha demethylase (Trypanosoma cruzi (strain CL Brener)) (UniProt Q7Z1V1). As to the kind of experiment: Inhibition of recombinant Trypanosoma cruzi Tulahuen CYP51 expressed in Escherichia coli JM109 cell membranes assessed as residual activity at 1 uM by fluorescence based analysis (reference value: 95%).
For series [16], the system named is Trypanosoma cruzi. The series can be described thus: Antitrypanosomal activity against bloodstream trypomastigote stage of Trypanosoma cruzi Y measured after 24 hrs by light microscopic analysis. It is filed as functional, organism-based. Summed up:
(§2)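 Y strain bloodstream trypomastigotes from heart puncture of infected mice, at 5x10⁶/mL in RPMI 1640 with 5% FBS. Incubated at 37℃ with 0–50 µM for 2 or 24 h. […] Mean ± SD.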

Series [17] deals with Trypanosoma cruzi. As to the kind of experiment: Antitrypanosomal activity against bloodstream trypomastigote stage of Trypanosoma cruzi Y infected in Swiss Webster mouse assessed as reduction in parasitemia at 5 mg/kg, ip administered daily on day 5 to 9 post infection relative to control. It is filed as functional. Set-up: scale not given: the % may be the effect or the level left. In a few lines: as §1

The target of series [18] is Sterol 14-alpha demethylase (Trypanosoma cruzi (strain CL Brener)) (UniProt Q7Z1V1). The series can be described thus: Inhibition of recombinant Trypanosoma cruzi Tulahuen CYP51 expressed in Escherichia coli JM109 cell membranes assessed as residual activity at 3.3 uM by fluorescence based analysis (reference value: 95%).
Series [19] deals with Trypanosoma cruzi. The series can be described thus: Antitrypanosomal activity against Trypanosoma cruzi Sylvio X10/7 intracellular amastigotes forms assessed as reduction in number of amastigotes per host cell measured every 24 hrs for 96 hrs by time-kill assay. Format: functional, organism-based.
Series [20] concerns Trypanosoma cruzi. As to the kind of experiment: Antitrypanosomal activity against bloodstream trypomastigote stage of Trypanosoma cruzi Y measured after 2 hrs by light microscopic analysis. It is filed as functional, organism-based. Summed up: as §2
Series [21] deals with Trypanosoma cruzi. The series can be described thus: Antitrypanosomal activity against bloodstream trypomastigote stage of Trypanosoma cruzi Y infected in Swiss Webster mouse assessed as mouse survival at 100 mg/kg, po administered daily on day 5 to 9 measured daily until 30 days post dose relative to control. Format: functional. Summed up: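 Male Swiss Webster mice (18-20 g) were infected i.p. with 10^4 Y-strain bloodstream trypomastigotes. Benznidazole was given in sterile water with 3% Tween 80, 0.1 mL p.o. daily from 5 to 9 dpi. Mice were checked daily for mortality until 30 days post treatment, and the result was expressed as percentage cumulative mortality.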

A short description of series [22]: Selectivity index, ratio of LC50 for Swiss Webster mouse cardiac cells by light microscopic analysis to EC50 for bloodstream trypomastigote stage of Trypanosoma cruzi Y measured after 24 hrs. It is filed as toxicity. The settings on record: read-out: Selectivity Index. Summed up:
(§3)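 The ratio is cardiac-cell LC50 (24 h) over the 24 h EC50 against Y-strain bloodstream trypomastigotes. Trypomastigotes (5x10^6/mL) were exposed to 0-50 µM at 37°C in RPMI with 5% FBS. Surviving parasites were counted in a Neubauer chamber, and the EC50 is the concentration halving the parasite number.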

Series [23] is described as follows: Cytotoxicity against mouse L929 cells assessed as reduction in cell viability after 96 hrs by light microscopic analysis. Particulars: read-out: LC50. Format: cell-based. In a few lines:
(§4)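 L929 fibroblasts (4x10^3 cells/well) in RPMI 1640 with 10% FBS, incubated at 37°C with increasing concentrations for 96 h. Viability was read with AlamarBlue (6 h incubation, absorbance at 600 nm) and confirmed by light microscopy.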

Series [24] in a line: Cytotoxicity against mouse L929 cells assessed as reduction in cell viability after 96 hrs by Alamarblue assay. Format: cell-based. The settings on record: read-out: LC50. Summed up:
as §4
Background: Resazurin is reduced to fluorescent resorufin, in cell work by metabolically active cells.

The nature of series [25]: Cytotoxicity against Swiss Webster mouse cardiac cells assessed as reduction in cell viability after 24 hrs by light microscopic analysis. Format: cell-based, Cardiac Muscle Cell. Particulars: read-out: LC50. Summed up: (§5)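 Primary cardiac cells from Swiss Webster mouse embryos, cultured at 37°C in DMEM with 5% FBS, CaCl2, glutamine and chick embryo extract. Uninfected cultures were exposed to increasing concentrations for 24 h. Viability was read with PrestoBlue (5 h incubation, absorbance at 570 nm) and checked by light microscopy for morphology.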

Series [26] in a line: Cytotoxicity against Swiss Webster mouse cardiac cells assessed as reduction in cell viability after 24 hrs by prestoblue assay. Format: cell-based, Cardiac Muscle Cell. The settings on record: read-out: LC50. Summed up: as §5
The test system of series [27] is Trypanosoma cruzi. The series can be described thus: Antitrypanosomal activity against Trypanosoma cruzi Tulahuen trypomastigote forms infected in mouse L929 cells assessed as reduction in infection level at 10 to 12 uM after 96 hrs by beta-galactosidase reporter gene assay relative to control. It is filed as functional. Set-up: scale not given: the % may be the effect or the level left. Summed up:
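L929 cells infected 2 h with tissue culture-derived β-galactosidase-expressing Tulahuen trypomastigotes at 10:1 parasite/host cell ratio, rinsed, and held 48 h at 37℃. Single fixed concentration (10-12 µM) then applied, 96 h. Absorbance read at 570 nm; growth inhibition expressed relative to untreated cells. DMSO not above 0.6 %.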

Series [28] deals with Trypanosoma cruzi. As to the kind of experiment: Antitrypanosomal activity against bloodstream trypomastigote stage of Trypanosoma cruzi Y infected in Swiss Webster mouse assessed as reduction in parasitemia at 100 mg/kg, po administered daily measured at day 8 post infection. Format: functional, organism-based.
Series [29] can be described thus: Selectivity index, ratio of LC50 for mouse L929 cells by light microscopic analysis to EC50 for Trypanosoma cruzi Tulahuen trypomastigote forms. It is filed as toxicity. The settings on record: read-out: Selectivity Index.
The subject of series [30] is Trypanosoma cruzi. The series can be described thus: Antitrypanosomal activity against bloodstream trypomastigote stage of Trypanosoma cruzi Y infected in Swiss Webster mouse assessed as reduction in parasitemia at 100 mg/kg, po administered daily on day 5 to 9 post infection relative to control. Also on record: scale not given: the % may be the effect or the level left. It is filed as functional. Summed up:
as §1

Series [31] in a line: Selectivity index, ratio of LC50 for mouse L929 cells by Alamarblue assay to EC50 for Trypanosoma cruzi Tulahuen trypomastigote forms. Format: toxicity. The settings on record: read-out: Selectivity Index.
A short description of series [32]: Selectivity index, ratio of LC50 for Swiss Webster mouse cardiac cells by prestoblue assay to EC50 for bloodstream trypomastigote stage of Trypanosoma cruzi Y measured after 24 hrs. It is filed as toxicity. Particulars: read-out: Selectivity Index. Summed up:
as §3

The results in this text go back to ChEMBL document CHEMBL4196064, “Identification of Pyrazolo[3,4-e][1,4]thiazepin based CYP51 inhibitors as potential Chagas disease therapeutic alternative: In vitro and in vivo evaluation, binding mode prediction and SAR exploration” (Eur J Med Chem, 2018).

In brackets after ≈: the same amount, converted by molar mass. Activity calls are given as the source filed them. No cut-off for these calls is given here. A value given as a limit tells only on which side of the number the result lay.

Sterol 14-alpha demethylase (Trypanosoma cruzi (strain CL Brener)), sequence (Q7Z1V1 whole entry, looked up): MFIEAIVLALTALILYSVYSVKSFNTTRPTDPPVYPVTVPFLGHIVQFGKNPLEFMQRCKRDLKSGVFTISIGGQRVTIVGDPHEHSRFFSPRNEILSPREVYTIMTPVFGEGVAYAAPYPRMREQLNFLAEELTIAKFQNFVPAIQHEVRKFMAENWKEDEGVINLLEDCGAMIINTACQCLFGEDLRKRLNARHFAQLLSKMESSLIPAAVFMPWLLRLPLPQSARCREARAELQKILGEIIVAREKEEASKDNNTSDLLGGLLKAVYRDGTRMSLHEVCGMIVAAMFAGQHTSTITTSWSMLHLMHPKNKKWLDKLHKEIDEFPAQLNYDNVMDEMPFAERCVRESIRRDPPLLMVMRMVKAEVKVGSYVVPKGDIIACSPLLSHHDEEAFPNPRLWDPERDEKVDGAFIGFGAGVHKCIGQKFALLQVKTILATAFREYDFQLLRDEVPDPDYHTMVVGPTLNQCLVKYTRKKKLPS
Sterol 14-alpha demethylase, sequence (Q7Z1V1 whole entry): as the sequence (Q7Z1V1 whole entry, looked up) above

As a reminder, the EC50 is the midpoint of the concentration-response curve. What is called IC50 is the midpoint of a concentration-inhibition curve. By MIC is commonly meant the lowest concentration found to suppress growth. A word on the NOAEL: it is the highest dose or exposure tested at which no adverse effect was seen. Regarding `Cc1n[nH]c2c1[C@@H](c1ccc(OCc3ccccc3Cl)cc1)S[C@@H](C)C(=O)N2`, the Activity came out at 49.5% in [1]; 38% in the series with Trypanosoma cruzi [4]; 89.9% in series [5]; 0% in [6]; 0% in series [8]; 75.8% in series [9]. Further, the Activity in the series with Trypanosoma cruzi [13] was found to be 43%; in series [15] it was 5.4%; with Trypanosoma cruzi [17], 30%; in [18], 1.2%. Also, the Ratio IC50 in series [2] came to 8. Further, the EC50 in the series with Trypanosoma cruzi [3] was 3.86 µM; in the series on Trypanosoma cruzi [16], 4 µM; in the series with Trypanosoma cruzi [19] it was 0.4 µM; in the series on Trypanosoma cruzi [20] it was > 10 µM. Moreover, the Imax in the series with Trypanosoma cruzi [7] was 94%. Moreover, in [10], the IC50 came out at 0.1 µM. In addition, the MIC with Trypanosoma cruzi [11] was found to be 17 µM (≈ 7.04 µg/mL). Also, the outcome in the series on Trypanosoma cruzi [12] was inactive. Also, the NOAEL at 48 h in series [14] was > 50 mg/kg.
As for `O=C(Cn1ccnc1[N+](=O)[O-])NCc1ccccc1` [BENZNIDAZOLE], the survival at 100 mg/kg with Trypanosoma cruzi [21] worked out at 100%. Also, the selectivity ratio at 24 h in [22] and in [32] was > 12 in each case. Moreover, the EC50 in the series with Trypanosoma cruzi [3] was in the range of 2.63 to 3.79 µM; with Trypanosoma cruzi [16], 6.02 to 16.9 µM; in the series with Trypanosoma cruzi [20] it was 10 to 50 µM. Further, the CC50 at 96 h in [23] and in [24] was > 200 µM in each case. Further, the CC50 at 24 h in [25] and in [26] was > 200 µM in each case. Further, the Activity in the series on Trypanosoma cruzi [27] is given as 89.3%; in the series on Trypanosoma cruzi [30], 100%. Moreover, the outcome with Trypanosoma cruzi [28] was Active. Besides, the selectivity ratio in series [29] and in series [31] was > 53 in each case.
